Experimental data as given in publication PMC3655773 (Acta pharmaceutica Sinica. B, 2012).
Several values for one entry are separate records, joined by “and”; a condition that tells them apart may be missing. Identical values can stand only once. Like-named read-outs stand apart in the source and are kept apart here.

Assays:
[1] = Pharmacokinetic assay in rat; conditions: male SD rats; for F (oral bioavailability): i.g. 20 mg/kg vs 3 i.v. 2 mg/kg, dose-normalized AUC(0-t)
[2] = rat, microsomes
[3] = cited from earlier work
in vitro = conditions: Sprague-Dawley, rat, microsomes, pH 7.4
[4] = In vitro metabolic stability in SD rat liver microsomes; conditions: 1 μM, NADPH; for k obs (degradation rate constant): SD rat liver microsomes 0.1 mg/mL, parent compound 3 measured; for T1/2: apparent in vitro half-life; for T1/2 / CLint: SD rat liver microsomes; for CLint: intrinsic clearance
[5] = cited from earlier work; remark: listed apart in the source
HIV-1 = conditions: previous studies, cited from earlier work; for EC50: anti-HIV potency; for TI: therapeutic index
[6] = Water solubility analysis; format: physicochemical; conditions: pH 7.4, room temperature
Outline: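 Excess test compound in water buffered to pH 7.4 with K2HPO4 phosphate, sonicated with stirring for 1 h at room temperature, then filtered. Supernatant analysed by HPLC on a C18 column (70% MeCN/30% water, 1.0 mL/min, UV 320 nm). Saturated concentration taken from peak area against a five-point (five-fold step) standard curve in MeCN, diluted from an acetonitrile stock.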

[7] = i.g. 20 mg/kg in 10% PEG400, parent 3 measured
[8] = i.g. 20 mg/kg in 10% PEG400, plasma parent compound 3 measured

SMILES	CL [1, 7] [mL/min/kg]	Cmax [1, 7] [ng/mL]	MRT(0-t) [1, 7] [min]	Tmax [1, 7] [min]	Vd [1, 7] [L/kg]	AUC(0-t) [1, 8] [ng·L/mL]	F (oral bioavailability) [1]	CLint [2] [µL/min/mg]	T1/2 [2] [min]	k obs (degradation rate constant) [4]	T1/2 [4] [min]	CLint [4] [µL/min/mg]	further results
Cc1c(COC(=O)CN)c(=O)oc2c3c(ccc12)OC(C)(C)[C@H](OC(=O)[C@@]12CCC(C)(C(=O)O1)C2(C)C)[C@@H]3OC(=O)[C@@]12CCC(C)(C(=O)O1)C2(C)C (relative stereo) [Compound 9, [3′,4′-Di-O-(S)-camphanoyl-4-methyl-(+)-cis-kellactone-3-yl]methyl 2-aminoacetate]	0.617 ± 0.017	163.6 ± 13.56	214.9 ± 18.4	15	0.467 ± 0.063	384.1 ± 6.21	7.5%	1780	3.90				
Cc1c(COC(=O)CN)c(=O)oc2c3c(ccc12)OC(C)(C)[C@H](OC(=O)[C@@]12CCC(C)(C(=O)O1)C2(C)C)[C@@H]3OC(=O)[C@@]12CCC(C)(C(=O)O1)C2(C)C.Cl (relative stereo) [Compound 13, [3′,4′-Di-O-(S)-camphanoyl-4-methyl-(+)-cis-kellactone-3-yl]methyl 2-aminoacetate hydrochloride salt]	0.667 ± 0.167	191.1 ± 2.48	128.2 ± 7.38	45	0.123 ± 0.058	477.8 ± 128.7	9.8%	260	26.54				
CC(C)NCC(O)COc1cccc2ccccc12 (stereo not shown) [PRO, propranolol]													T1/2 in vivo [3]: a Reference compounds: propranolol (moderate metabolism in vivo with T1/2 of 3–5 h).; half-life at 1 μM (in vitro): 20.7 min
Cc1c(COC(=O)C(N)C(C)C)c(=O)oc2c3c(ccc12)OC(C)(C)[C@H](OC(=O)[C@@]12CCC(C)(C(=O)O1)C2(C)C)[C@@H]3OC(=O)[C@@]12CCC(C)(C(=O)O1)C2(C)C (relative stereo) [Compound 11, [3′,4′-Di-O-(S)-camphanoyl-4-methyl-(+)-cis-kellactone-3-yl]methyl 2-amino-3-methyl-butanoate]										0.023	30.09	230	
Cc1c(CO)c(=O)oc2c3c(ccc12)OC(C)(C)[C@H](OC(=O)C12CCC(C)(C(=O)O1)C2(C)C)[C@@H]3OC(=O)C12CCC(C)(C(=O)O1)C2(C)C (stereo partly shown) [Compound 3, 3-hydroxymethyl-4-methyl-DCK]	0.333 ± 0.083	530.7 ± 120.8	119 ± 28.7	34.8	0.079 ± 0.039	966.3 ± 219.7	17.3%			0.039	17.92	390	bioavailability (F) ([5]; in rat, previous studies): 15%; EC50 (HIV-1): 4 nM; TI (HIV-1): 6225; AUC(0-t) ([1]; i.v. 2 mg/kg in 10% PEG400): 558.4 ± 8.71 ng·L/mL; CL ([1]; i.v. 2 mg/kg in 10% PEG400): 0.05 ± 0.0017 mL/min/kg; MRT(0-t) ([1]; i.v. 2 mg/kg in 10% PEG400): 74.1 ± 10.1 min; Vd ([1]; i.v. 2 mg/kg in 10% PEG400): 0.008 ± 0.002 L/kg; Water solubility [6]: 8.4 µg/mL
Cc1cc(=O)oc2c3c(ccc12)OC(C)(C)[C@H](OC(=O)C12CCC(C)(C(=O)O1)C2(C)C)[C@@H]3OC(=O)C12CCC(C)(C(=O)O1)C2(C)C (stereo partly shown) [Compound 2, 4-methyl-DCK]													bioavailability ([5]; rat, in vivo): poor bioavailability; EC50 (HIV-1): 1.5 nM; TI (HIV-1): 15,733
Cc1c(COC(=O)C(N)CC(C)C)c(=O)oc2c3c(ccc12)OC(C)(C)[C@H](OC(=O)[C@@]12CCC(C)(C(=O)O1)C2(C)C)[C@@H]3OC(=O)[C@@]12CCC(C)(C(=O)O1)C2(C)C (relative stereo) [Compound 12, [3′,4′-Di-O-(S) -camphanoyl-4-methyl-(+)-cis-kellactone-3-yl]methyl 2-amino-4-methyl-pentanoate]	0.433 ± 0.083	529.0 ± 192.9	77.16 ± 5.1	30	0.049 ± 0.020	775.6 ± 162.9	15.8%			0.023	30.77	230	
Cc1c(COC(=O)C(C)N)c(=O)oc2c3c(ccc12)OC(C)(C)[C@H](OC(=O)[C@@]12CCC(C)(C(=O)O1)C2(C)C)[C@@H]3OC(=O)[C@@]12CCC(C)(C(=O)O1)C2(C)C (relative stereo) [Compound 10, [3′,4′-Di-O-(S)-camphanoyl-4-methyl-(+)-cis-kellactone-3-yl]methyl 2-aminopropanoate]	0.267 ± 0.12	621.5 ± 79.67	107.6 ± 10.9	45	0.045 ± 0.017	1296.5 ± 437.6	26% and 25.7%	140	49.26				systemic clearance (CL) ([1]; i.g. 20 mg/kg): 16 mL/min/kg; Water solubility [6]: 18 µg/mL
Cc1c(COC(=O)CCC(=O)O)c(=O)oc2c3c(ccc12)OC(C)(C)[C@H](OC(=O)[C@@]12CC[C@@](C)(C(=O)O1)C2(C)C)[C@@H]3OC(=O)[C@@]12CC[C@@](C)(C(=O)O1)C2(C)C (relative stereo) [Compound 6, 4-Oxo-4-[(3′,4′-di-0-(S)-camphanoyl-4-methyl-(+)-cis-kellactone-3-yl)methoxy]butanok acid]	1.7 ± 0.333	80.9 ± 18.80	159.5 ± 40.9	22.8	0.669 ± 0.422	157.9 ± 42.94	3.3%	200	35.27				AUC ([1]; i.g. 20 mg/kg): 157.9 ng·h/mL
Cc1c(COC(=O)CCC(=O)O)c(=O)oc2c3c(ccc12)OC(C)(C)[C@H](OC(=O)[C@@]12CC[C@@](C)(C(=O)O1)C2(C)C)[C@@H]3OC(=O)[C@@]12CC[C@@](C)(C(=O)O1)C2(C)C (relative stereo) [Compound 8, 4-Oxo-4-[(3′,4′-di-0-(S)-camphanoyl-4-methyl-(+)-cis-kellactone-3-yl)methoxy]butanok acid]	0.567 ± 0.067	398.5 ± 29.00	91.02 ± 12.4	30	0.102 ± 0.011	588.9 ± 72.06	12.4%	270	25.93				AUC ([1]; i.g. 20 mg/kg): 588.9 ng·h/mL
